ChEMBL document CHEMBL3352355, “Synthesis of novel polysubstituted (2SR,4RS)-2-heteroaryltetrahydro-1,4-epoxy-1-benzazepines and cis-2-heteroaryl-4-hydroxytetrahydro-1H-1-benzazepines as antiparasitic agents” (Eur J Med Chem, 2014)

Legend:
[1] = Cytotoxicity against African green monkey Vero cells; format: cell-based; conditions: chlorocebus sabaeus
Summary of the method: (§1)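 Vero monolayers or THP-1 cells (made adherent with 10 ng/mL PMA), in RPMI 1640 with 10% hiFCS, were exposed to compound (0.3–300 µg/mL) for 72 h at 37 °C, 5% CO2. Viability was measured by MTT, with formazan dissolved in DMSO and read at 580 nm. % cytotoxicity was calculated against untreated cells; CC50 came from sigmoidal regression, given as mean ± SD.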

[2] = Cytotoxicity against human THP1 cells; format: cell-based; conditions: THP-1 cells; summary of the method: as §1
[3] = Selectivity index, ratio of CC50 for human THP1 cells to IC50 for promastigote stage of Leishmania infantum; format: functional, THP-1
Summary of the method: (§2)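 Selectivity index was calculated as CC50 in Vero (T. cruzi) or THP-1 (L. infantum) cells divided by parasite IC50. Both values came from 72 h mammalian-cell MTT assays and the parasite assays; SI ≥ 3 was defined as parasite-selective.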

Trypanosoma cruzi [4] = test: Antiparasitic activity against epimastigote stage of Trypanosoma cruzi infected in Vero cells assessed as parasite growth inhibition […] by hemocytometery; format: functional, organism-based
Summary of the method: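 Exponential-phase T. cruzi Sylvio X10 epimastigotes (LIT medium with hiFCS) or L. (L.) infantum MHOM/BR/74/PP75 promastigotes (RPMI 1640, hemin, HEPES, 10% hiFCS) were exposed to threefold serial dilutions (0.3–300 µg/mL) for 72 h at 28 °C. Viable parasites were counted by hemocytometer with 0.25% eosin yellow. IC50 came from sigmoidal regression, given as mean ± SD.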

Leishmania infantum [5] = test: Antiparasitic activity against promastigote stage of Leishmania infantum assessed as parasite growth inhibition after 72 hrs by hemocytometery
Trypanosoma cruzi [6] = test: Antiparasitic activity against amastigote stage of Trypanosoma cruzi infected in Vero cells assessed as parasite growth inhibition after 24 hrs by hemocytometery; format: functional, organism-based; conditions: Trypanosoma cruzi, Vero, 24 h; read-out: IC50
Summary of the method: (§3)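 Host cells were Vero for T. cruzi (infected with tissue-derived trypomastigotes) and THP-1 (PMA-transformed, 10 ng/mL) for L. (L.) infantum (infected with late-phase promastigotes), at 1:10 cell:parasite for 24 h. Serial dilutions were given as two doses, the second on day 3 with a medium change. Read-out was % infected cells on methanol-fixed, Giemsa-stained slides (300 cells). IC50 came from sigmoidal regression; experiments in duplicate, concentrations in triplicate.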

Leishmania infantum [7] = test: Antiparasitic activity against amastigote stage of Leishmania infantum infected in THP1 cells assessed as parasite growth inhibition after 24 hrs by hemocytometery; format: functional, organism-based, THP-1; conditions: Leishmania infantum, THP-1, 24 h; read-out: IC50; summary of the method: as §3
[8] = Selectivity index, ratio of CC50 for African green monkey Vero cells to IC50 for epimastigote stage of Trypanosoma cruzi; format: functional; summary of the method: as §2

SMILES | IC50 (Trypanosoma cruzi [4]) [µM] | IC50 (Trypanosoma cruzi [6]) [µM] | CC50 [1] [µM] | CC50 [2] [µM] | Selectivity Index [3] | IC50 (Leishmania infantum [5]) [µM] | IC50 (Leishmania infantum [7]) [µM] | Selectivity Index [8]
Cc1ccc([C@@H]2C[C@H]3Cc4cc(OC(F)(F)F)ccc4N2O3)s1 (racemic) | 43.9 | > 293 | 170 | 282 | 26.8 | 10.5 | > 293 | 3.9
Cc1ccc([C@@H]2C[C@H](O)Cc3cc(Cl)ccc3N2)s1 (relative stereo) | 14.6 | > 114 | 154 | > 2050 | >31.8 | 64.4 | > 341 | 10.5
O=[N+]([O-])c1ccc([C@@H]2C[C@H]3Cc4cc(OC(F)(F)F)ccc4N2O3)o1 (racemic) | > 843 | > 281 | 214 | 404 | 6.1 | 66.6 | > 281 | 
O=[N+]([O-])c1ccc([C@@H]2C[C@H]3Cc4ccccc4N2O3)o1 (racemic) | 53 | > 122 | 51.4 | 234 | 2.2 | 107 | > 368 | 1
O[C@@H]1Cc2cc(F)ccc2N[C@H](c2cccs2)C1 (relative stereo) | 764 | > 380 | 218 | 190 | 1.6 | 120 | > 380 | 0.3
FC(F)(F)Oc1ccc2c(c1)C[C@@H]1C[C@@H](c3ccoc3)N2O1 (racemic) | 192 | > 107 | 180 | > 1930 | >76.6 | 25.2 | > 322 | 0.9
Cc1ccsc1[C@@H]1C[C@H](O)Cc2ccccc2N1 (relative stereo) | 143 | > 128 | 616 | 579 | 3.7 | 156 | > 128 | 4.3

Continued, in another order:

IC50 (Trypanosoma cruzi [4]) [µM] | IC50 (Trypanosoma cruzi [6]) [µM] | SMILES | CC50 [1] [µM] | CC50 [2] [µM] | Selectivity Index [3] | IC50 (Leishmania infantum [5]) [µM] | IC50 (Leishmania infantum [7]) [µM] | Selectivity Index [8]
151 | > 408 | Fc1ccc2c(c1)C[C@@H]1C[C@@H](c3ccoc3)N2O1 (racemic) | > 1220 | > 1220 | 11.9 | 103 | > 408 | >8.1
25.4 | > 120 | Clc1ccc2c(c1)C[C@@H]1C[C@@H](c3cccs3)N2O1 (racemic) | > 361 | > 361 | >17.5 | 20.7 | > 120 | >14.2
53.1 |  | Clc1ccc2c(c1)C[C@@H]1C[C@@H](c3ccco3)N2O1 (racemic) | 353 | > 1150 | >24.3 | 47.3 | > 128 | 6.7
414 | > 387 | Cn1cccc1[C@@H]1C[C@H]2Cc3cc(F)ccc3N1O2 (mixture of isomers) | 533 | 2180 | 6.9 | 316 | > 387 | 1.3
229 | > 440 | c1coc([C@@H]2C[C@H]3Cc4ccccc4N2O3)c1 (racemic) | 1560 | 663 | 14.7 | 45.3 | > 440 | 6.8
192 | > 386 | Cc1ccc([C@@H]2C[C@H]3Cc4cc(F)ccc4N2O3)o1 (racemic) | 1080 | 338 | 3.3 | 102 | > 128 | 5.6
